ChEMBL document CHEMBL1158835, “Hirsutane sesquiterpenes from the fungus Lentinus connatus BCC 8996” (J Nat Prod, 2005)
≈ marks a conversion by molar mass, not a printed value.

Columns and labels:
Plasmodium falciparum = experiment: Antimalarial activity against multidrug-resistant Plasmodium falciparum K1 after 42 hrs by [3H]hypoxanthine uptake; assay type: functional, organism-based
Summary of the method: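 Microculture radioisotope method following Desjardins; growth of multidrug-resistant K1 parasites read as in vitro [3H]-hypoxanthine uptake. IC50 = concentration giving 50% reduction in parasite growth. Dihydroartemisinin run as standard.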

KB = experiment: Cytotoxicity against human KB cells by SRB assay; assay type: functional, cell-based
Summary of the method: (§1)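 Colorimetric (Skehan) cytotoxicity assay on KB human epidermoid carcinoma, BC human breast cancer, NCI-H187 human small cell lung cancer, and Vero African green monkey kidney […] cells. Ellipticine served as the reference substance. Activity is expressed as IC50.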

[1] = Cytotoxicity against human BC cells by SRB assay; assay type: functional, cell-based; summary of the method: as §1
NCI-H187 = experiment: Cytotoxicity against human NCI-H187 cells by SRB assay; assay type: functional, cell-based; summary of the method: as §1
Vero = experiment: Cytotoxicity against african green monkey Vero cells by SRB assay; assay type: cell-based; conditions: Chlorocebus sabaeus; summary of the method: as §1

Row | Compound | IC50 (Plasmodium falciparum) | IC50 (KB) | IC50 [1] | IC50 (NCI-H187) | IC50 (Vero)
1 | COc1ccc2c(c1)C(=O)CC(C)(C)O2 | > 20 µg/mL | > 20 µg/mL | > 20 µg/mL | > 20 µg/mL | > 50 µg/mL
2 | C[C@H]1[C@@H](O)O[C@@H]2O[C@@]3(C)CC[C@H]4[C@H](C)CC[C@@H]1[C@@]24OO3 [ARTENIMOL] | 0.0018 µg/mL (≈ 0.00633 µM) | – | – | – | –
3 | CC1=C(O)C(=O)[C@]2(O)C[C@H]3CC(C)(C)[C@H](O)[C@H]3[C@]12C [CONNATUSIN A] | > 20 µg/mL | > 20 µg/mL | > 20 µg/mL | > 20 µg/mL | > 50 µg/mL
4 | CC1(C)C[C@@H]2CC3=CC(=O)[C@@](O)(CO)[C@@]3(C)[C@@H]2[C@H]1O [CONNATUSIN B] | > 20 µg/mL | > 20 µg/mL | > 20 µg/mL | > 20 µg/mL | > 50 µg/mL
5 | Cc1c2ccncc2c(C)c2c1[nH]c1ccccc12 [ELLIPTECINE] | – | 0.21 µg/mL (≈ 0.853 µM) | 0.27 µg/mL (≈ 1.1 µM) | 0.32 µg/mL (≈ 1.3 µM) | –
6 | C=C1[C@@H](O)[C@H]2O[C@]23C[C@H]2CC(C)(C)[C@H](O)[C@H]2[C@]13C [HYPNOPHILIN 1] | 3.1 µg/mL (≈ 12.4 µM) | > 20 µg/mL | > 20 µg/mL | 0.67 µg/mL (≈ 2.68 µM) | 1.1 µg/mL (≈ 4.39 µM)
7 | C=C1C(=O)[C@H]2O[C@]23C[C@H]2CC(C)(C)[C@H](O)[C@H]2[C@]13C [HYPNOPHILIN] | > 20 µg/mL | > 20 µg/mL | > 20 µg/mL | > 20 µg/mL | > 50 µg/mL
8 | CC(C)=C[C@@H](O)C1=CC(=O)[C@@H]2O[C@@H]2C1=O [PANEPOXYDIONE] | 2.1 µg/mL (≈ 10.1 µM) | 0.8 µg/mL (≈ 3.84 µM) | 0.8 µg/mL (≈ 3.84 µM) | 0.22 µg/mL (≈ 1.06 µM) | 0.2 µg/mL (≈ 0.961 µM)
9 | CC(C)=C[C@H](O)C1=C[C@@H](O)[C@@H]2O[C@@H]2C1=O [PANEPOXYDONE] | 3.4 µg/mL (≈ 16.2 µM) | 1.9 µg/mL (≈ 9.04 µM) | 2.9 µg/mL (≈ 13.8 µM) | 0.66 µg/mL (≈ 3.14 µM) | 0.9 µg/mL (≈ 4.28 µM)
